Test results: ChEMBL document CHEMBL4368901 (J Med Chem, 2019)
Calls of active or inactive are those of the source. The rule behind the calls is not given here.

Experiments:
[1] = biological target: T1, Glutaminase kidney isoform, mitochondrial (Homo sapiens, UniProt O94925); assay: Inhibition of human KGA preincubated for 15 to 30 mins followed by substrate addition and measured after 3 to 4 hrs by GDH-EZMTT reagent-based GDH coupled assay
T1 sequence (O94925 whole entry): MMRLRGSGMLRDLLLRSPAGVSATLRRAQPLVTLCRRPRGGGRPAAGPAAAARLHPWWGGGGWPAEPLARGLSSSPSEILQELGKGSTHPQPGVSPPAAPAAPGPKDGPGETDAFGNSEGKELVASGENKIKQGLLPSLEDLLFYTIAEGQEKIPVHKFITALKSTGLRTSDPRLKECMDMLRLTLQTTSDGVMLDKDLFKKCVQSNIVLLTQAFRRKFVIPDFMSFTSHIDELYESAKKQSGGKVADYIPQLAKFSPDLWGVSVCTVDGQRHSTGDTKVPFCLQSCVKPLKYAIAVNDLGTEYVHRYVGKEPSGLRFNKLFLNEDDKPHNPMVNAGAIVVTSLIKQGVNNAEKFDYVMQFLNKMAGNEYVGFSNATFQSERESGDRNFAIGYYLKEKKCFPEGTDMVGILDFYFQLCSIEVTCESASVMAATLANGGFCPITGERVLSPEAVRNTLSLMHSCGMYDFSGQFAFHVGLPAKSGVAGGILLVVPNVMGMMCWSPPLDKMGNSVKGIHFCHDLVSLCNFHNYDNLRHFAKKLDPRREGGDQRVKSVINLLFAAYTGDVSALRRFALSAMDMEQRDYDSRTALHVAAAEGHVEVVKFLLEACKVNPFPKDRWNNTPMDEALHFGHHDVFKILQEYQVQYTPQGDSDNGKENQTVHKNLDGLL

A549 [2] = assay: Antiproliferative activity against human A549 cells after 5 days by EZMTT reagent-based assay; format: functional, cell-based; details: A549, 120 h
[3] = Inhibition of GDH (unknown origin) using NADP+ and glutamate as substrate preincubated for 0.5 hrs followed by substrate addition and measured after 1 hr by EZMTT reagent-based UV-Vis absorbance assay; set-up: species or system Homo sapiens
A549 [4] = assay: Antiproliferative activity against human A549 cells after 5 days by EZMTT reagent-based assay relative to control; format: functional
A549 [5] = assay: Induction of ROS generation in human A549 cells at 10 uM after 12 hrs by DCFH-DA staining-based fluorescence microscopic analysis; format: functional, cell-based
Procedure, shortened: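 A549 cells were seeded at 10000 per well and exposed to compound at 0, 3 or 10 µM for 12 h. ROSUP at 100 µg/ml served as the positive control, alongside untreated cells. ROS was then assessed.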

HCT-116 [6] = assay: Antiproliferative activity against human HCT116 cells after 5 days by EZMTT reagent-based assay relative to control; format: functional
CAKI-1 [7] = assay: Antiproliferative activity against human Caki1 cells after 5 days by EZMTT reagent-based assay; format: functional, cell-based; details: CAKI-1, 120 h
HCT-116 [8] = assay: Antiproliferative activity against human HCT116 cells after 5 days by EZMTT reagent-based assay; format: functional, cell-based; details: HCT-116, 120 h
H22 [9] = assay: Antiproliferative activity against mouse H22 cells after 5 days by EZMTT reagent-based assay; format: functional, cell-based; details: H22, 120 h
CAKI-1 [10] = assay: Antiproliferative activity against human Caki1 cells after 5 days by EZMTT reagent-based assay relative to control; format: functional
H22 [11] = assay: Antiproliferative activity against mouse H22 cells after 5 days by EZMTT reagent-based assay relative to control; format: functional
[12] = Metabolic stability in mouse liver microsomes at 50 uM after 4 hrs in presence of NADPH by HPLC analysis; format: ADME, Microsome; details: read-out: Stability
Procedure, shortened: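 Compound was incubated with mouse liver microsomes for 4 h, with coumarin as the control. The remaining level was quantified by HPLC using UV absorbance at 254 nm.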

SMILES | IC50 [1] | IC50 (A549 [2]) | IC50 [3] | Imax (A549 [4]) | other results
Nc1nnc(CCSCCc2nnc(NC(=O)C34CC5CC(CC(C5)C3)C4)[se]2)[se]1 | 8 µM | > 13 µM | > 13 µM | 0% | 
Nc1nnc(CCSCCc2nnc(NC(=O)CC34CC5CC(CC(C5)C3)C4)[se]2)[se]1 | 0.3 µM | 5 µM | > 13 µM | 60% | 
Cn1ccc(CC(=O)Nc2nnc(CCSCCc3nnc(N)s3)s2)c1 | 5.1 µM | > 13 µM | > 13 µM |  | 
O=C(Cc1cccc(OC(F)(F)F)c1)Nc1ccc(CCCCc2nnc(NC(=O)Cn3cc(F)c(=O)[nH]c3=O)[se]2)nn1 | 0.02 µM | 0.46 µM | > 13 µM | 91% | Activity (A549 [5]): Active
O=c1c2ccccc2[se]n1CCCCCCn1[se]c2ccccc2c1=O |  |  |  |  | Imax (HCT-116 [6]): 100%; IC50 (CAKI-1 [7]): 1.29 µM; IC50 (HCT-116 [8]): 2.17 µM; IC50 (H22 [9]): 0.84 µM; Imax (CAKI-1 [10]): 100%; Imax (H22 [11]): 100%
Cn1cc(CC(=O)Nc2nnc(CCSCCc3nnc(N)s3)s2)c2ccccc21 | 1.4 µM | > 13 µM | > 13 µM |  | 
c1ccc(CCNc2nnc(CCSCCc3nnc(NCCc4ccccc4)[se]3)[se]2)cc1 | > 13 µM | > 13 µM | > 13 µM | 0% | 
O=C(Nc1nnc(CCSCCc2nnc(NC(=O)C34CC5CC(CC(C5)C3)C4)[se]2)[se]1)C12CC3CC(CC(C3)C1)C2 | 1.7 µM | > 13 µM | > 13 µM | 0% | 
Nc1nnc(CCSCCc2nnc(NC(=O)Cc3ccccc3)[se]2)[se]1 | 2.8 µM | > 13 µM | > 13 µM |  | 
COc1ccc(Nc2nnc(CCSCCc3nnc(Nc4ccc(OC)cc4)[se]3)[se]2)cc1 | > 13 µM | > 13 µM | > 13 µM | 0% | 
Cn1cc(CC(=O)Nc2nnc(CCCCc3ccc(NC(=O)Cc4cccc(OC(F)(F)F)c4)nn3)[se]2)c2ccccc21 |  | 0.017 µM | > 13 µM | 80% | Imax (HCT-116 [6]): 92%; IC50 (CAKI-1 [7]): 0.014 µM; IC50 (HCT-116 [8]): 0.009 µM; IC50 (H22 [9]): > 10 µM; Imax (CAKI-1 [10]): 90%; Imax (H22 [11]): 10%
Nc1nnc(CCCCc2nnc(NC(=O)Cc3ccccc3)s2)s1 | > 13 µM | > 13 µM | > 13 µM | 0% | 
O=C(Cc1ccccc1)Nc1nnc(CCSCCc2nnc(NC(=O)Cc3ccccc3)s2)s1 |  | 0.42 µM | > 13 µM | 72% | Imax (HCT-116 [6]): 69%; IC50 (CAKI-1 [7]): 1.16 µM; IC50 (HCT-116 [8]): 0.54 µM; Imax (CAKI-1 [10]): 73%; Imax (H22 [11]): 29%
Nc1nnc(CCSCCc2nnc(NC(=O)Cc3ccccc3)s2)s1 |  | > 13 µM | > 13 µM |  | 
O=C(Cc1ccccc1)Nc1nnc(CCSCCc2nnc(NC(=O)Cc3ccccc3)[se]2)[se]1 |  | 0.23 µM | > 13 µM | 82% | 
Cn1ccc(CC(=O)Nc2nnc(CCSCCc3nnc(N)[se]3)[se]2)c1 | 2.1 µM | > 13 µM | > 13 µM |  | 
Cn1ccc(CC(=O)Nc2nnc(CCSCCc3nnc(NC(=O)Cc4ccn(C)c4)s3)s2)c1 |  | 2.2 µM | > 13 µM | 80% | 
O=c1ccc2ccccc2o1 [COUMARIN] |  |  |  |  | remaining at 4 h, 50 µM [12]: 14%
Cn1ccc(CC(=O)Nc2nnc(CCSCCc3nnc(NC(=O)Cc4ccn(C)c4)[se]3)[se]2)c1 |  | 1 µM | > 13 µM | 82% | 
c1ccc(CNc2nnc(CCSCCc3nnc(NCc4ccccc4)[se]3)[se]2)cc1 | > 13 µM | > 13 µM | > 13 µM | 0% | 
